# Screening results deposited in PubChem BioAssay by The Scripps Research Institute Molecular Screening Center.
# Hits are enriched below; roughly 3.1% of the tested compounds scored in any of these assays.
# OX1R antag-1: antagonists of human orexin 1 receptor (OX1R). 1.8% of 330,000 active. OX1R-expressing cells, FRET antagonist read-out. inhibition, % at 6.6 µM; in the data active = inhibition mostly above about 38%, no sharp cut-off; inactive = mostly below about 40%;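 also: 0% = agonist challenge alone and 100% = reference antagonist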
# Target sequence (O43613 whole entry, looked up): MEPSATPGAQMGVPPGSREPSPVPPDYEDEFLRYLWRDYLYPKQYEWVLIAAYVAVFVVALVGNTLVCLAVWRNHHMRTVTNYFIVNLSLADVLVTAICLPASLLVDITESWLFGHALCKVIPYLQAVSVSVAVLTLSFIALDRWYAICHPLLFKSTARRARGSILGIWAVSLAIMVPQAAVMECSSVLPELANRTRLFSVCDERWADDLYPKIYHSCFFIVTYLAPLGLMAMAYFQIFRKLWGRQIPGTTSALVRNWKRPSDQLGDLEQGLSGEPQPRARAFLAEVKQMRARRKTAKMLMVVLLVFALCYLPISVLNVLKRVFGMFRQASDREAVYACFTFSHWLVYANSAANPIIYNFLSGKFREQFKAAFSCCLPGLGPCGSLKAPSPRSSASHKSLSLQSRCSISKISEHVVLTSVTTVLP
# OX1R antag-2: OX1R (HCRTR1) antagonists, primary screen, fluorescence, CHO/OX1R cells, Fluo-8 calcium, orexin A; inhibition, % at 5 µM; Orexin/Hypocretin receptor type 1 (Homo sapiens), O43613; Fluo-8 calcium fluorescence; 0.43% of 330,000 active;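 active = inhibition above its plate's threshold, mean inhibition of all tested compounds on the plate plus 3 SD, cut at about 37% in these data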;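 also: 0% = orexin A challenge wells and 100% = SB-334867-A antagonist wells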
# GalR3 antag: GalR3 antagonists in HEK293 cells, primary screen, cell-based, fluorescence readout | Galanin receptor type 3 (Homo sapiens), O60755 | HEK293 GalR3-CNG cAMP membrane potential fluorescence; galR3 body fused to GalR1 C-terminus | inhibition, % at 3 µM | 0.44% of 360,000 active;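 active = inhibition above the screen-wide average plus 3 SD, cut at about 13% in these data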;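 also: forskolin and galanin both at EC90 stimulate the cells; cAMP rise reported by CNG channel membrane potential dye signal; 0% = forskolin plus galanin with DMSO and 100% = forskolin alone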
# CHO parental Ca: ATP-evoked calcium signal inhibitors, parental CHO, primary screen, counter-screen for OX1R antagonist project, cell-based, fluorescence, Fluo-8 calcium dye; parental CHO-K1, ATP-induced calcium, Fluo-8 fluorescence; inhibition, % at 5.6 µM; 0.63% of 330,000 active;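 active = inhibition above that plate's mean sample inhibition plus 3 SD, cut at about 26% in these data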;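 also: 0% = ATP-challenged DMSO wells and 100% = DMSO wells without ATP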
#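 Test system: parental CHO cells; detection: calcium-sensitive Fluo-8 fluorescence; evaluation: percent inhibition of calcium signal; also added: ATP as calcium-mobilizing challenge; repeats: one well per compound; control set: ATP-challenged DMSO wells low, unchallenged DMSO wells high; compound: single nominal dose of 5.6 µM per compound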
# GPR7 antag: GPR7 receptor antagonists, primary screen, cell-based, fluorescence, single concentration; Neuropeptides B/W receptor type 1 (Homo sapiens), P48145; GPR7-expressing cells, fluorescence antagonist assay; inhibition, % at 4.4 µM; 1.1% of 290,000 active; in the data active = inhibition above about 16%, passing the limit was not always enough;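 also: cells stimulated with the agonist NPW; 0% = agonist with vehicle and 100% = vehicle without agonist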
# The depositor's hits bear a star; nt = not tested or not shown.
SMILES,OX1R antag-1,OX1R antag-2,GalR3 antag,CHO parental Ca,GPR7 antag
CC1CN(C(=O)c2cccc(S(=O)(=O)N3CCN(c4ccc(F)cc4)CC3)c2)CC(C)O1 (stereo not given),6.1,-30.4,-2.4,-6.0,-19.1
CC(SCC(=O)Nc1ccccc1)c1nc2ccccc2c(=O)[nH]1 (stereo not given),11.8,-11.3,-3.2,-15.2,-4.9
COc1ccc(OC)c(NC(=O)C2CCCN(S(=O)(=O)c3cccc4cccnc34)C2)c1 (stereo not given),74.4*,-6.9,2.8,-21.3,-10.0
N#Cc1c2ccc([N+](=O)[O-])cc2[n+]([O-])n1-c1ccccc1,44.9*,2.1,-3.0,8.4,nt
Cc1ccc2c(c1)c(C)c(C)n2CC(O)Cn1nnc2ccccc21 (stereo not given),63.3*,-21.8,-4.4,-21.6,-5.9
O=C1c2cccc3c(N4CCCCC4)ccc(c23)C(=O)N1c1ccccc1O,12.8,54.3*,-2.5,51.8*,-12.0
O=C(c1ccc(-c2ccc([N+](=O)[O-])cc2Cl)o1)N1CCOCC1,31.4,-15.2,-4.7,-19.7,20.4*
COc1cccc(S(=O)(=O)N(C)C[C@@H]2OCc3cn(nn3)CCCC(=O)N([C@H](C)CO)C[C@H]2C)c1,nt,nt,-1.7,nt,nt
COCC(=O)Nc1ncc(S(=O)(=O)c2ccc([N+](=O)[O-])cc2)s1,22.5,-12.8,3.5,3.6,-5.7
COc1cc(OC)c(OC)cc1/C=N/n1c(COc2ccccc2)n[nH]c1=S,5.8,-2.6,-5.3,-5.8,-12.8
COc1cccc(N=Nc2ccc(O)c3ncccc23)c1,10.3,49.3*,-8.8,55.5*,-11.1
Cc1ccc(S(=O)(=O)N2[C@@H](c3ccc(F)cc3)C(C(=O)O)=CC[C@H]2c2ccc(Cl)cc2)cc1,46.3,-2.2,8.1,-10.0,nt
CCOC(=O)/C(=C/C=C1\Sc2cc(OCC)c(OCC)cc2N1CC)C(C)=O,25.9,108.0*,-4.3,84.9*,22.8
Cc1c(C(=O)OCc2nc3ccsc3c(=O)[nH]2)oc2ccccc12,48.9*,0.8,-1.1,-20.9,nt
Cc1ccc(C)c(N(C(=O)Cc2cccs2)C(C(=O)NC2CCCC2)c2ccc(C)o2)c1 (stereo not given),10.5,-15.9,-1.6,-8.1,-6.9
Cc1cc(O)c(C(=O)/C=C/c2cccc([N+](=O)[O-])c2)c(=O)o1,4.9,-20.3,-1.1,-10.0,-1.8
CCOC(=O)c1c(C)[nH]c(C(=O)COC(=O)c2ccc(O)cc2)c1C,7.9,10.1,-3.3,27.4*,-3.8
CN(C(=O)c1c(Br)cnn1C)C12CC3CC(CC(C3)C1)C2,nt,nt,-1.6,nt,-7.7
COc1cccc(NC(=O)CN2C(=O)CSc3ccc(S(=O)(=O)N4CCOCC4)cc32)c1,11.0,-12.6,-5.5,-14.4,-5.9
Cc1cc(C)n(-c2nc(NCCCN(C)C)c3c4c(sc3n2)CCCC4)n1,1.7,-21.8,-4.2,-17.6,0.0
COC(=O)c1cc2c(C)cc3ccc(C)cn3c-2c1C(=O)OC,64.8,-14.3,-5.4,-24.7,-7.6
NC(=O)CN1CCOCCOCCOCCOCCOCC1,14.8,-3.8,-3.1,-3.4,-12.8
Cc1cc(C)nc(SCc2nc(N)nc(-c3ccccc3O)n2)n1,55.1*,11.9,-3.6,-13.0,14.8
CC1CCCCC1NS(=O)(=O)c1ccc(S(=O)(=O)N2CCCC2)cc1 (stereo not given),18.7,-30.7,0.7,-14.0,15.4*
CC1(C)N=C(N)N=C(N)N1c1ccc(CCCCc2ccccc2)cc1,nt,nt,100.6*,nt,nt
SMILES,OX1R antag-1,OX1R antag-2,GalR3 antag,CHO parental Ca,GPR7 antag
O=C(Nc1ccncc1)Nc1cccc(F)c1,nt,nt,-1.8,nt,-11.2
CCC(=O)N(Cc1cc2ccccc2[nH]c1=O)c1ccccc1OC,-2.2,-10.5,-12.2,-13.4,7.0
COc1ccccc1N1CCN(C(=O)c2cn(C)c3ccc(S(=O)(=O)N4CCOCC4)cc3c2=O)CC1,15.0,-2.6,-5.7,7.3,-3.5
Cc1cccc(C)c1C(OCCN(C)C)C1CCCCC1 (stereo not given),8.6,-32.6,-9.7,-20.3,19.3
COc1cc(C(=O)NCCNc2nc3cc(C)ccc3cc2C#N)cc(OC)c1OC,54.5*,-15.9,-7.8,-16.9,-18.6
CCOc1cc(CNCCSc2nnnn2C)cc(Br)c1OCc1ccccc1,10.6,51.1*,-3.4,65.8*,7.5
O=C(c1cccc(Cl)c1)N1CCN(c2ccccn2)CC1,12.0,-36.5,0.1,-7.4,-6.8
CCOC(=O)C1C(=O)C=C(/C=C/c2ccc(N(C)C)cc2)CC1c1ccccc1 (stereo not given),28.1,39.6,-4.2,40.7*,0.2
